Results on one compound are retold here after ChEMBL document CHEMBL1123266, “Antibacterial activity of phosphono dipeptides related to alafosfalin” (J Med Chem, 1986).

Converted amounts (≈) assume the structure as drawn.

In assay [1] the test system is Serratia marcescens. As to the kind of experiment: Compound was evaluated for its concentration (IC50) to inhibit the growth of Serratia marcescens. It is filed as functional, organism-based. Put shortly:
(§1)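 Broth dilution in a defined liquid peptide medium lacking antagonists of small peptide mimetics. Inocula were overnight cultures grown in this medium at 37 °C and diluted to about 4 × 10^6 cfu/mL. Compound was tested as a doubling dilution series, final 0.065–512 μg/mL, incubated overnight at 37 °C. Turbidity was read, and IC50 is the concentration reducing 24-h growth to 50% of control.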

Assay [2] has as its system Escherichia coli. Description: Concentration (IC50) to inhibit the growth of Escherichia coli. It is filed as functional, organism-based. Summed up:
as §1

Assay [3] concerns Enterococcus faecalis. Description: Concentration (IC50) to inhibit the growth of Streptococcus faecalis. It is filed as functional, organism-based. Put shortly: as §1
The subject of assay [4] is Bacillus subtilis. As to the kind of experiment: Minimum inhibitory concentration (MIC) to control the growth of Bacillus subtilis strain PCM 1949. It is filed as functional. Summed up:
(§2)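 Doubling dilutions of compound were made in a defined liquid peptide medium free of peptide-mimetic antagonists, final 0.065–512 μg/mL. The inoculum was an overnight 37 °C culture diluted to about 4 × 10^6 cfu/mL, incubated overnight at 37 °C. Non-turbid samples were subcultured (0.1 mL) onto solid peptide-medium agar and incubated overnight at 37 °C to assign MIC.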

Assay [5] relates to Enterococcus faecalis. Description: Minimum inhibitory concentration (MIC) to control the growth of Streptococcus faecalis strain PCM 896. It is filed as functional. Summed up:
as §2

In assay [6] the test system is Serratia marcescens. Description: Minimum inhibitory concentration (MIC) to control the growth of Serratia marcescens strain PCM 549. It is filed as functional. Summed up: as §2
Assay [7] relates to Klebsiella aerogenes. As to the kind of experiment: Minimum inhibitory concentration (MIC) to control the growth of Klebsiella aerogenes strain PCM 2063. It is filed as functional. Summed up:
as §2

The subject of assay [8] is Bacillus subtilis. As to the kind of experiment: Concentration (IC50) to inhibit the growth of Bacillus subtilis. It is filed as functional, organism-based. Summed up:
as §1

The test system of assay [9] is Klebsiella aerogenes. Description: Concentration (IC50) to inhibit the growth of Klebsiella aerogenes. It is filed as functional, organism-based. Put shortly: as §1
The subject of assay [10] is Escherichia coli. Description: Minimum inhibitory concentration (MIC) to control the growth of Escherichia coli strain PCM 2057. It is filed as functional. Summed up: as §2
The subject of assay [11] is Staphylococcus aureus. As to the kind of experiment: Minimum inhibitory concentration (MIC) to control the growth of Staphylococcus aureus strain PCM 2054. It is filed as functional. Put shortly: as §2
In assay [12] the test system is Staphylococcus aureus. Description: Concentration (IC50) to inhibit the growth of Staphylococcus aureus. It is filed as functional, organism-based. Summed up:
as §1

As to `CC(C)CC(N)C(=O)NC(C1CCC1)P(=O)(O)O` (configuration not stated), the IC50 was greater than 512 µg/mL with Serratia marcescens [1]; greater than 512 µg/mL with Escherichia coli [2]; 230 µg/mL (≈ 826 µM) with Enterococcus faecalis [3]; greater than 512 µg/mL in the assay with Bacillus subtilis [8]; greater than 512 µg/mL in the assay on Klebsiella aerogenes [9]; greater than 512 µg/mL with Staphylococcus aureus [12]. Besides, the MIC in the assay on Bacillus subtilis [4], with Enterococcus faecalis [5], in the assay with Serratia marcescens [6], against Klebsiella aerogenes [7], with Escherichia coli [10] and against Staphylococcus aureus [11] was greater than 512 µg/mL each time.

For orientation: IC50 means the concentration at which inhibition is half-maximal. In general, MIC refers to the least concentration at which growth counts as inhibited. High values mean a need for much substance, low ones inhibition by little substance.
